Rows were chosen to be rich in hits. Some 3.4% of all compounds tested hit in one or more screens of this group.
MDM2 E3 inh = inhibitors of human Mdm2 E3 ubiquitin ligase | signal enhancement, % at 5 µM | Q00987 | 210,000 compounds, 0.11% hits | cell-based MDM2 ubiquitination luciferase reporter, 2 h; 0 = plate control, 100 = twice control, blank-subtracted;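 active = signal enhancement of 30% or more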;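 also: luminescence tracks abundance of the self-degrading MDM2-luciferase fusion protein; higher signal means inhibition of MDM2 E3 ligase activity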
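System: stable MDM2–luciferase fusion reporter cells / Input: 2000 cells seeded into each well / Schedule: 4 h settle plus 2 h compound, 37 °C / Compound: single-point 5 µM / Buffer or medium: cells held in DMEM / Benchmarks: control and blank well means / Evaluation: percent signal gain over controls, blank-subtracted / Measured by: luciferase luminescence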
Redox H2O2 prof = compounds producing H2O2 with reducing agent – biochemical, NIH compound library profiling, artefact control for MLSCN library redox annotation, primary screen; DTT-dependent redox cycling H2O2, phenol red/HRP absorbance; 100% = 100 µM peroxide control, 0% = buffer; activation, % at 10 µM; 200,000 compounds, 0.03% hits; AID 878;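 active = activation of at least 50% relative to the plate's high and low controls in the primary single-dose screen; inactive = activation below 50%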;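 also: compound incubated with DTT at 0.8 mM final as the reducing agent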
KCC2 mod = modulators of human KCC2 chloride dependent transport; Q9H2X9; AID 1456; KCC2 cells, thallium flux FluoZin-2 fluorescence; 190,000 compounds, 2.2% hits; B-score of Tl+ flux slope (higher = more flux/activation; lower = inhibition) at 10 µM;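 active = thallium flux slope and its plate-corrected score both differing from the plate sample mean at a set confidence after two filtering rounds, in either direction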;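 also: slope of fluorescence scaled to starting intensity during 10 to 20 s after thallium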
p97 ATPase inh = blocks human p97 ATPase activity | P55072 | recombinant p97 ATPase, Kinase-Glo ATP luminescence, 3 h | inhibition, % at 8 µM | 220,000 compounds, 0.42% hits; in the data active = inhibition above about 15%
PKD1 inh = blocks activity of human protein kinase D1. Q15139. PKD1 kinase fluorescence polarization assay. inhibition, % (no concentration beside the values). 200,000 compounds, 0.056% hits; in the data active = inhibition above about 50%
Target sequence (Q15139 whole entry, looked up): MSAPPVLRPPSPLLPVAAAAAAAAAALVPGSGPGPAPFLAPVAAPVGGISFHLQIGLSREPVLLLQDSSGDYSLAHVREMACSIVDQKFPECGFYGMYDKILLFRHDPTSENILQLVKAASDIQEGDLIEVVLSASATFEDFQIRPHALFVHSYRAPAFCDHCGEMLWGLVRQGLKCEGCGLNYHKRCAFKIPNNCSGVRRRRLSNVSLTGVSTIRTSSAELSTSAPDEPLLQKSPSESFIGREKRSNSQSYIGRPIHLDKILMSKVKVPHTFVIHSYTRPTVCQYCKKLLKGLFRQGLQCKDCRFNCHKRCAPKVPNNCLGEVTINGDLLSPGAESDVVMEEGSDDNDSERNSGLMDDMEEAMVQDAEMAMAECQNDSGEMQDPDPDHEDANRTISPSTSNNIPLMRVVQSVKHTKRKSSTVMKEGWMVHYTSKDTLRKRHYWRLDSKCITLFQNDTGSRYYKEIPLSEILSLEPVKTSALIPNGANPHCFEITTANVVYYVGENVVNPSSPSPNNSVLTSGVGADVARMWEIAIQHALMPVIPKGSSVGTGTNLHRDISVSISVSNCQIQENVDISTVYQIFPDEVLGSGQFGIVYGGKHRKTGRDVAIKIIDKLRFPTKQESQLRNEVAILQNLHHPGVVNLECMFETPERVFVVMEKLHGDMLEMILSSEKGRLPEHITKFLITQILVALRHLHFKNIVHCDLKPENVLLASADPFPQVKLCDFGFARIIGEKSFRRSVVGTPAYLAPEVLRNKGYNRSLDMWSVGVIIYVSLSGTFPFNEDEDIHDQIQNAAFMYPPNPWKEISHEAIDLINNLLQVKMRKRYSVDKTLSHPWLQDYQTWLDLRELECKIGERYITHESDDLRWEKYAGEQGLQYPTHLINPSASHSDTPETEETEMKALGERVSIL
ROMK primary = modulates human ROMK potassium channel activity; P48048; 130,000 compounds, 2% hits; Tet-inducible ROMK, thallium flux fluorescence; actives lie on both sides; AID 1918; B-score at 10 µM;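 active = signal ratio slope over the read window, or its plate-corrected B-score, at least 3 SD from the plate mean, either direction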;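 also: B-score of the F/F0 ratio slope over 7 to 12 s after thallium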
p97 inh conf = confirmation of human p97 ATPase inhibitors; shares compounds with p97 ATPase inh; recombinant p97 ATPase, Kinase-Glo ATP luminescence; inhibition, % at 8 µM; 760 compounds, 44% hits; AID 1517;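 active = percent inhibition of p97 ATPase above a set limit, the primary screen's mean plus 3 SD, cut at about 15% in these data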
ROMK hit retest = confirmation of human ROMK potassium channel modulators | shares compounds with ROMK primary | ROMK thallium flux, fluorescence ratio; active compounds read low | normalized thallium flux (F/F0 slope) at 10 µM | 3,000 compounds, 54% hits | AID 1917;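 active = Flux at 10 µM at least 3 SD below or above vehicle control mean in one or both replicates; inconclusive = no clear call, values can overlap the other calls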
Each line names hits and unclear results; the compound was inactive in the other large screens (follow-up assays come after a bar, where shown).

C/C(=N\NC(=O)c1ccc(NS(=O)(=O)c2cccs2)cc1)c1ccc(O)cc1O	p97 ATPase inh 20 (no result: Redox H2O2 prof, PKD1 inh, ROMK primary) | p97 inh conf 20
Cc1ccc(NC(=S)c2nc3ccccc3s2)cc1	none (no result: ROMK primary)
COc1cc(NC(=O)CSc2ncnc3c2cnn3Cc2ccccc2)cc(OC)c1	none
COc1cc(/C=C2\CC/C(=C\c3ccc(OCCO)c(OC)c3)C2=O)ccc1OCCO	p97 ATPase inh 15, ROMK primary -2.4 | p97 inh conf inactive | ROMK hit retest inconclusive
O=C(CSc1nnnn1-c1ccccc1)N1CCc2ccccc21	none
COc1ccc(Cc2n[nH]c(=S)o2)cc1	none
N=C1/C(=C\c2coc3ccccc3c2=O)C(=O)N=C2SC(c3ccncc3)=NN12	p97 ATPase inh 32 (no result: MDM2 E3 inh, Redox H2O2 prof, PKD1 inh, ROMK primary) | p97 inh conf 44
O=[N+]([O-])c1ccc(C(O)C(CO)NC(=S)Nc2ccccc2)cc1 (stereo not given)	p97 ATPase inh 16 (no result: Redox H2O2 prof, PKD1 inh, ROMK primary) | p97 inh conf inactive
Cc1cc(N)c2cc(NC(=O)/C=C/c3ccccc3Cl)ccc2n1	p97 ATPase inh 24 (no result: Redox H2O2 prof, PKD1 inh, ROMK primary) | p97 inh conf 23 | ROMK hit retest 0.055
Cc1ccc(S(=O)(=O)NC(=O)NCc2ccc3c(c2)OCO3)cc1	none | ROMK hit retest inactive
Cc1[nH]c2ccccc2c1C(=O)COC(=O)c1ccc([N+](=O)[O-])s1	p97 ATPase inh 39 | p97 inh conf 31
O=C(Nc1ccc(O)cc1)C1CC=CCC1 (stereo not given)	none (no result: ROMK primary) | ROMK hit retest inactive
CC1CCC(C(C)C)C(OC(=O)C[n+]2cc(-c3ccc(Cl)cc3)n3c2CCC3)C1 (stereo not given)	ROMK primary -6.6 (no result: Redox H2O2 prof, PKD1 inh) | ROMK hit retest 0.047
CCn1nc(C(=O)OCc2cccc(S(=O)(=O)N(C)C)c2)c2ccccc2c1=O	none (no result: MDM2 E3 inh, Redox H2O2 prof, PKD1 inh, ROMK primary) | ROMK hit retest inconclusive
O=C1C=C(NCc2ccccc2)c2ccccc2C1=O	p97 ATPase inh 48 | p97 inh conf 33
C=CCNc1nc(-c2ccc(OC)cc2OC)cs1	none (no result: ROMK primary)
O=C(NC1(O)C(=O)c2ccccc2C1=O)c1ccc(C(F)(F)F)cc1	p97 ATPase inh 27 (no result: Redox H2O2 prof, PKD1 inh) | p97 inh conf 28
Cc1[nH][nH]c(=O)c1C(c1c(C)[nH][nH]c1=O)c1cn(Cc2ccc(Cl)c(Cl)c2)c2ccccc12	p97 ATPase inh 42 (no result: ROMK primary) | p97 inh conf inactive | ROMK hit retest 0.056
COc1ccccc1Nc1nc(NCc2ccco2)nc(N)c1[N+](=O)[O-]	p97 ATPase inh 16 (no result: Redox H2O2 prof, PKD1 inh, ROMK primary) | p97 inh conf 21
CC(C)N1CC2(c3ccccc3)CN(C(C)C)CC(c3ccccc3)(C1)C2=O	none (no result: ROMK primary)
Cc1csc2c(N3CCC(C(=O)O)CC3)ncnc12	none (no result: Redox H2O2 prof, PKD1 inh)
COc1ccc(NC(=O)Cc2ccc(Cl)c(Cl)c2)cn1	none
Cc1cc(/C=C2\SC(=S)NC2=O)c(C)n1-c1cccc(O)c1	p97 ATPase inh 18 (no result: Redox H2O2 prof, PKD1 inh, ROMK primary) | p97 inh conf 16 | ROMK hit retest 0.053
COCC(=O)N(CCc1ccc(OC)c(OC)c1)Cc1nc2ccccc2c(=O)[nH]1	p97 ATPase inh 16 (no result: ROMK primary) | p97 inh conf inactive
CCOC(=O)C1=C(c2ccccc2)NC(N)=NC1c1ccc(OCc2ccc(C(=O)OC)cc2)cc1 (stereo not given)	p97 ATPase inh 33 (no result: Redox H2O2 prof, PKD1 inh, ROMK primary) | p97 inh conf 35 | ROMK hit retest 0.053
COC(=O)c1ccccc1-c1ccc(C(c2c(C)[nH][nH]c2=O)c2c(C)[nH][nH]c2=O)o1	p97 ATPase inh 20, ROMK primary -3.8 | p97 inh conf inactive | ROMK hit retest inconclusive
Cc1cc(Nc2cccc(F)c2)nc(-c2ccccc2O)n1	none (no result: KCC2 mod)
O=C(CCl)Nc1nc(-c2ccco2)c(-c2ccco2)s1	p97 ATPase inh 18, ROMK primary -4.2 | p97 inh conf 42 | ROMK hit retest 0.053
COc1cc(/C=C2/CC/C(=C/c3ccc(O)c(OC)c3)C2=O)ccc1O	p97 ATPase inh 35 (no result: Redox H2O2 prof, PKD1 inh, ROMK primary) | p97 inh conf 17 | ROMK hit retest 0.051
CCCC(=O)n1nc(-c2ccco2)nc1N	none (no result: ROMK primary)
Cc1ccc(/C=C2\Oc3c(ccc(O)c3CN3CCN(C)CC3)C2=O)cc1	none (no result: ROMK primary)
c1ccc2sc(Sc3ncnc4sccc34)nc2c1	none (no result: ROMK primary) | ROMK hit retest inactive
COC(=O)/C(C#N)=C/c1ccc(N2CCOCC2)c([N+](=O)[O-])c1	none (no result: Redox H2O2 prof, KCC2 mod, PKD1 inh, ROMK primary)
O=C1c2ccccc2C(=O)N1OCc1ccc(Cl)cc1	none
O=C(CSc1nc2ccccc2s1)Nc1cc(S(=O)(=O)N2CCOCC2)ccc1O	p97 ATPase inh 17 (no result: ROMK primary) | p97 inh conf inactive
Cc1ccc2[nH]cc(C(=O)CCl)c2c1	p97 ATPase inh 33, ROMK primary -4.2 (no result: MDM2 E3 inh) | p97 inh conf 46 | ROMK hit retest 0.055
CCN(CC)c1c([N+](=O)[O-])c(=O)n(C)c2ccccc12	none
CCOC(=O)C1=NN(C(=O)Cc2ccccc2)C(O)(c2ccc(Cl)cc2)C1 (stereo not given)	none
COc1ccc(OC)c(NC(=O)c2cccc(S(=O)(=O)N(Cc3ccccc3)c3ccccc3OC)c2)c1	none (no result: ROMK primary) | ROMK hit retest inactive
Cc1[nH]c2ccccc2c1/C=N/NC(=O)c1cc(-c2cccs2)[nH]n1	p97 ATPase inh 16 | p97 inh conf 32
O=C(CCSc1ccccc1Cl)Nc1cccc([N+](=O)[O-])c1	none
Cc1cccc(OCCCC(=O)Nc2ccc(S(N)(=O)=O)cc2)c1	p97 ATPase inh 17 | p97 inh conf inactive
CC1=NN(c2ccccc2)C(=O)/C1=C/c1cccs1	p97 ATPase inh 17, ROMK primary -3.4 | p97 inh conf inactive | ROMK hit retest 0.048
COc1ccccc1-c1nnc(Sc2nc([N+](=O)[O-])nn2C)o1	p97 ATPase inh 16 (no result: KCC2 mod) | p97 inh conf 24
N=C1/C(=C\c2coc3ccc(O)cc3c2=O)C(=O)N=C2SC=CN12	p97 ATPase inh 28 (no result: Redox H2O2 prof, KCC2 mod, PKD1 inh, ROMK primary) | p97 inh conf 24
C=CCn1c(SCC(=O)NCc2ccco2)nc2ccccc2c1=O	p97 ATPase inh 15 | p97 inh conf inactive
O=c1cc(CSc2nnc(Nc3ccccc3)s2)nc2sccn12	none
COc1ccc(OC)c(Nc2nc(NCc3ccco3)nc(N)c2[N+](=O)[O-])c1	none (no result: Redox H2O2 prof, PKD1 inh)
O=C(/C=C/c1ccncc1)c1ccc2c(c1)OCCO2	ROMK primary -2.7 | ROMK hit retest 0.053
O=C1S/C(=C\C=C\c2ccco2)C(=O)N1c1ccc(O)cc1	p97 ATPase inh 43 (no result: ROMK primary) | p97 inh conf inactive
O=C1CC(c2ccccc2)=Nc2ccc(Br)cc2N1	none
CN(C)S(=O)(=O)Oc1cccc(C(=O)Nc2ccccc2Cl)c1	none (no result: ROMK primary)
CC(=O)Cc1nsc(NC(=O)c2ccc(-c3ccc(Cl)c(Cl)c3)o2)n1	none
COCCCNC(=O)c1cccn2c(=O)c3cc4ccccc4cc3nc12	p97 ATPase inh 15 (no result: ROMK primary) | p97 inh conf inactive | ROMK hit retest 0.054

From PubChem
